ChEMBL document CHEMBL1154352, “Toll-like receptor 7 selective synthetic oligoribonucleotide agonists: synthesis and structure-activity relationship studies” (J Med Chem, 2009)
The source made the active and inactive calls. The calls are words filed in the database; no cut-off is given here.

Legend:
[1] = target: T1, Toll-like receptor 7 (Homo sapiens) (UniProt Q9NYK1); experiment: Activation of human TLR7 expressed in HEK293XL assessed as fold induction of NF-kappaB activity at 50 ug/ml after 18 hrs by reporter gene assay relative to control
T1 sequence (whole entry): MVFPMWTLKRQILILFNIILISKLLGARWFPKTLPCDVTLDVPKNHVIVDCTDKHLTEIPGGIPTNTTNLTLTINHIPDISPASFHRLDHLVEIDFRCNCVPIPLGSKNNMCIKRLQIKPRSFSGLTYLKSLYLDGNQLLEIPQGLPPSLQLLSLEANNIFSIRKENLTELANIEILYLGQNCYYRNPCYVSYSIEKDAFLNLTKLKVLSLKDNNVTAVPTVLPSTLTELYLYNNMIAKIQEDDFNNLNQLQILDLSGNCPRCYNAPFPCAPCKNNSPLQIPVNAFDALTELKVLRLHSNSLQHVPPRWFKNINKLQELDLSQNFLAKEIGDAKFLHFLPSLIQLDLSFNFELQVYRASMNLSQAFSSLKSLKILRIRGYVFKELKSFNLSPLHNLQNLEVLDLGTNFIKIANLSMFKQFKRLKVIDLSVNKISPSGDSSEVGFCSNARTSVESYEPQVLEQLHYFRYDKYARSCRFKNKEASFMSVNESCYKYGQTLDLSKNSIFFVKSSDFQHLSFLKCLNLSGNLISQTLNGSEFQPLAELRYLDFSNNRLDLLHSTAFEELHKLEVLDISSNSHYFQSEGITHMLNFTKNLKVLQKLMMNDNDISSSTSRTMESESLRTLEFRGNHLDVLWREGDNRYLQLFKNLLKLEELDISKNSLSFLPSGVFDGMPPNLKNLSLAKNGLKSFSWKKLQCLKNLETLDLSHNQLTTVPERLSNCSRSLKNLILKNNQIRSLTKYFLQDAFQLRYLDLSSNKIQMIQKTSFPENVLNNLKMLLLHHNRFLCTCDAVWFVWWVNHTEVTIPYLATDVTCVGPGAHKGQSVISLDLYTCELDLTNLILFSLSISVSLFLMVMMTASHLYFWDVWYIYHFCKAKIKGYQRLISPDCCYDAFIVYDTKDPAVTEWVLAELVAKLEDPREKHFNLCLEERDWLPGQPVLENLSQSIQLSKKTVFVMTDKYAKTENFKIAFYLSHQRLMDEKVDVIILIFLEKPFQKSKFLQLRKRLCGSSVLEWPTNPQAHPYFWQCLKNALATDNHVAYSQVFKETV
Outline: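 HEK293 cells stably expressing human TLR7 or TLR8, transiently transfected with SEAP reporter plasmid; medium replaced, SIMRA compounds added, 18 h incubation. Supernatant SEAP measured by QuantiBlue; expressed as fold increase in NF-κB activity over PBS control. Tabulated data at 50 μg/mL, representative of three independent experiments.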

[2] = target: T2, Toll-like receptor 9 (Mus musculus) (UniProt Q9EQU3); experiment: Activation of mouse TLR9 expressed in HEK293 assessed as induction of NF-kappaB activity reporter gene assay; assay type: cell-based
T2 sequence (whole entry): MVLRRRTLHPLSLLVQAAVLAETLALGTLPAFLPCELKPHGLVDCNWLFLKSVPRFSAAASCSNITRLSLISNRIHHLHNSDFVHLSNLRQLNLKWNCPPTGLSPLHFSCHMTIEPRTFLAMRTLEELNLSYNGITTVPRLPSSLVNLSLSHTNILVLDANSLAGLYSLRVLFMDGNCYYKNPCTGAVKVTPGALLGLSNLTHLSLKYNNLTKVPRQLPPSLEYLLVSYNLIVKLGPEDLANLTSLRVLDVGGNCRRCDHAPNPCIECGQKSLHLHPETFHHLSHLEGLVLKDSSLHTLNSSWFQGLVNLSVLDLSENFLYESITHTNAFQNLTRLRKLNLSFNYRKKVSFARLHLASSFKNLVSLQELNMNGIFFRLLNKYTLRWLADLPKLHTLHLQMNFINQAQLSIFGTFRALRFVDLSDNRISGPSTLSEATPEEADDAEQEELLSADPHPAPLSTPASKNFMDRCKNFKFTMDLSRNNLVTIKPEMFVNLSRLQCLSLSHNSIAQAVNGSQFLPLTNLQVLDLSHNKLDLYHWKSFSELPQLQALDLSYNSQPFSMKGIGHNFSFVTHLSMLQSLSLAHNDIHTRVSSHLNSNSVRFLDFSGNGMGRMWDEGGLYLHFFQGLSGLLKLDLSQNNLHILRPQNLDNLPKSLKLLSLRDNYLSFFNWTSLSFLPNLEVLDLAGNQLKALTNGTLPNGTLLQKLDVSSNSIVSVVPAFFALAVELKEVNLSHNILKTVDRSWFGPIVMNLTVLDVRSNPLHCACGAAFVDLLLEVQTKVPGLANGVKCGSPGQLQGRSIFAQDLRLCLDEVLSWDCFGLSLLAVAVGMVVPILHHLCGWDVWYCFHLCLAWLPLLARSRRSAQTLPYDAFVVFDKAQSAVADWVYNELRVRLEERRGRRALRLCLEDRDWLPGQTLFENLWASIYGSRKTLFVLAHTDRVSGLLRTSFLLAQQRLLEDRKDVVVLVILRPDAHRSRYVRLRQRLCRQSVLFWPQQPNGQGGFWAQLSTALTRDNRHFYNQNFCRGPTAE

[3] = organism: Homo sapiens; experiment: Immunostimulatory activity in human pDC assessed as induction of IFNalpha at 100 ug/ml after 24 hrs; assay type: functional
Outline: (§1)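 Human pDCs plated at 1 × 10^6 cells/mL; compounds in PBS added, 37 °C for 24 h; supernatant cytokines/chemokines by human Luminex multiplex kit.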

[4] = test system: PBMC; experiment: Immunomodulatory activity in human PBMC assessed as induction of TNFalpha at 100 ug/ml after 24 hrs; assay type: functional, cell-based
Outline: (§2)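 Human PBMCs plated at 5 × 10^6 cells/mL; compounds dissolved in PBS added at various concentrations, 37 °C for 24 h. Supernatant cytokines/chemokines quantified with human Luminex multiplex kit.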

[5] = test system: PBMC; experiment: Immunomodulatory activity in human PBMC assessed as induction of IL12 at 50 ug/ml after 24 hrs; assay type: functional, cell-based; outline: as §2
[6] = test system: PBMC; experiment: Immunomodulatory activity in human PBMC assessed as induction of MCP1 at 50 ug/ml after 24 hrs; assay type: functional, cell-based; outline: as §2
[7] = test system: PBMC; experiment: Immunomodulatory activity in human PBMC assessed as induction of IL6 at 50 ug/ml after 24 hrs; assay type: functional, cell-based; outline: as §2
[8] = test system: PBMC; experiment: Immunomodulatory activity in human PBMC assessed as induction of IL1-beta at 50 ug/ml after 24 hrs; assay type: functional, cell-based; outline: as §2
[9] = organism: Homo sapiens; experiment: Immunostimulatory activity in human pDC assessed as induction of IP10 at 100 ug/ml after 24 hrs; assay type: functional; outline: as §1
[10] = organism: Homo sapiens; experiment: Immunostimulatory activity in human pDC assessed as induction of IL6 at 100 ug/ml after 24 hrs; assay type: functional; outline: as §1
[11] = organism: Homo sapiens; experiment: Immunostimulatory activity in human mDC assessed as induction of IL6 at 100 ug/ml after 24 hrs; assay type: functional
Outline: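 Human mDCs isolated from PBMCs by CD19+ B-cell depletion then BDCA1 positive selection; plated at 1 × 10^6 cells/mL, compounds in PBS, 37 °C for 24 h; supernatant cytokines by human Luminex multiplex. Representative of four independent experiments.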

In the case of `Nc1ccn([C@@H]2O[C@H](COP(=O)(S)O[C@H]3[C@@H](O)[C@H](n4cnc5c(N)ncnc54)O[C@@H]3COP(=O)(S)O[C@H]3[C@@H](O)[C@H](n4ccc5c(=O)[nH]c(N)nc54)O[C@@H]3COP(=O)(S)O[C@H]3[C@@H](O)[C@H](n4ccc(=O)[nH]c4=O)O[C@@H]3COP(=O)(S)O[C@H]3[C@@H](O)[C@H](n4ccc5c(=O)[nH]c(N)nc54)O[C@@H]3COP(=O)(S)O[C@H]3[C@@H](O)[C@H](n4cnc5c(N)ncnc54)O[C@@H]3COP(=O)(S)O[C@H]3[C@@H](O)[C@H](n4cnc5c(N)ncnc54)O[C@@H]3CO)[C@@H](OP(=O)(S)OC[C@H]3O[C@@H](n4ccc5c(=O)[nH]c(N)nc54)[C@H](O)[C@@H]3OP(=O)(S)OC[C@H]3O[C@@H](n4ccc(N)nc4=O)[C@H](O)[C@@H]3OP(=O)(S)OC[C@H]3O[C@@H](n4ccc(=O)[nH]c4=O)[C@H](O)[C@@H]3OP(=O)(S)OC[C@H]3O[C@@H](n4ccc(=O)[nH]c4=O)[C@H](O)[C@@H]3OP(=O)(S)OCC(O)COP(=O)(S)O[C@H]3[C@@H](O)[C@H](n4ccc(=O)[nH]c4=O)O[C@@H]3COP(=O)(S)O[C@H]3[C@@H](O)[C@H](n4ccc(=O)[nH]c4=O)O[C@@H]3COP(=O)(S)O[C@H]3[C@@H](O)[C@H](n4ccc(N)nc4=O)O[C@@H]3COP(=O)(S)O[C@H]3[C@@H](O)[C@H](n4ccc5c(=O)[nH]c(N)nc54)O[C@@H]3COP(=O)(S)O[C@H]3[C@@H](O)[C@H](n4ccc(N)nc4=O)O[C@@H]3COP(=O)(S)O[C@H]3[C@@H](O)[C@H](n4cnc5c(N)ncnc54)O[C@@H]3COP(=O)(S)O[C@H]3[C@@H](O)[C@H](n4ccc5c(=O)[nH]c(N)nc54)O[C@@H]3COP(=O)(S)O[C@H]3[C@@H](O)[C@H](n4ccc(=O)[nH]c4=O)O[C@@H]3COP(=O)(S)O[C@H]3[C@@H](O)[C@H](n4ccc5c(=O)[nH]c(N)nc54)O[C@@H]3COP(=O)(S)O[C@H]3[C@@H](O)[C@H](n4cnc5c(N)ncnc54)O[C@@H]3COP(=O)(S)O[C@H]3[C@@H](O)[C@H](n4cnc5c(N)ncnc54)O[C@@H]3CO)[C@H]2O)c(=O)n1` (some centres not stated), the fold change (FC) [1] is reported as 22.6, the Activity [2] is reported as “inactive” and the Activity [3] is reported as “Active”. For the same compound, the Activity [4] was 26.2 pg/mL, the Activity [5] was 316 pg/mL and the Activity [6] was 51500 pg/mL. For the same compound, the Activity [7] was 1300 pg/mL, the Activity [8] was 105 pg/mL and the Activity [9] was “Active”. The Activity [10] was “Active” and the Activity [11] was “Active”.
With `Nc1ccn([C@@H]2O[C@H](COP(O)(=S)O[C@H]3[C@@H](O)[C@H](n4ccc(=O)[nH]c4=O)O[C@@H]3COP(O)(=S)O[C@H]3[C@@H](O)[C@H](n4ccc(=O)[nH]c4=O)O[C@@H]3COP(O)(=S)O[C@H]3[C@@H](O)[C@H](n4ccc(N)nc4=O)O[C@@H]3COP(O)(=S)O[C@H]3[C@@H](O)[C@H](n4ccc5c(=O)[nH]c(N)nc54)O[C@@H]3COP(O)(=S)O[C@H]3[C@@H](O)[C@H](n4ccc(=O)[nH]c4=O)O[C@@H]3COP(O)(=S)O[C@H]3[C@@H](O)[C@H](n4ccc(N)nc4=O)O[C@@H]3COP(O)(=S)O[C@H]3[C@@H](O)[C@H](n4ccc5c(=O)[nH]c(N)nc54)O[C@@H]3COP(O)(=S)O[C@H]3[C@@H](O)[C@H](n4ccc(=O)[nH]c4=O)O[C@@H]3CO)[C@@H](OP(O)(=S)OC[C@H]3O[C@@H](n4ccc(=O)[nH]c4=O)[C@H](O)[C@@H]3OP(O)(=S)OC[C@H]3O[C@@H](n4ccc5c(=O)[nH]c(N)nc54)[C@H](O)[C@@H]3OP(O)(=S)OCC(O)COP(O)(=S)O[C@H]3[C@@H](O)[C@H](n4ccc5c(=O)[nH]c(N)nc54)O[C@@H]3COP(O)(=S)O[C@H]3[C@@H](O)[C@H](n4ccc(=O)[nH]c4=O)O[C@@H]3COP(O)(=S)O[C@H]3[C@@H](O)[C@H](n4ccc(N)nc4=O)O[C@@H]3COP(O)(=S)O[C@H]3[C@@H](O)[C@H](n4ccc(=O)[nH]c4=O)O[C@@H]3COP(O)(=S)O[C@H]3[C@@H](O)[C@H](n4ccc(=O)[nH]c4=O)O[C@@H]3COP(O)(=S)O[C@H]3[C@@H](O)[C@H](n4ccc(N)nc4=O)O[C@@H]3COP(O)(=S)O[C@H]3[C@@H](O)[C@H](n4ccc5c(=O)[nH]c(N)nc54)O[C@@H]3COP(O)(=S)O[C@H]3[C@@H](O)[C@H](n4ccc(=O)[nH]c4=O)O[C@@H]3COP(O)(=S)O[C@H]3[C@@H](O)[C@H](n4ccc(N)nc4=O)O[C@@H]3COP(O)(=S)O[C@H]3[C@@H](O)[C@H](n4ccc5c(=O)[nH]c(N)nc54)O[C@@H]3COP(O)(=S)O[C@H]3[C@@H](O)[C@H](n4ccc(=O)[nH]c4=O)O[C@@H]3CO)[C@H]2O)c(=O)n1` (some centres not stated) the fold change (FC) [1] was 16.1, the Activity [2] was “inactive” and the Activity [3] was “Active”. For the same compound, the Activity [4] was 385 pg/mL, the Activity [5] was 671 pg/mL and the Activity [6] was 47400 pg/mL. The Activity [7] was 5580 pg/mL, the Activity [8] was 688 pg/mL and the Activity [9] was “Active”. For the same compound, the Activity [10] was “Active” and the Activity [11] was “Active”.
